According to ChEMBL document CHEMBL1124368 (J Med Chem, 1989):
Each block holds one molecule with its values, some of them ahead of it.

Columns and labels:
[1] = system: Mus musculus; experiment: Mean of weight gain from day 0 to day 24 at a dose of 6.25 mg/kg/day; type: functional; set-up: unit not given here
In short: (§1)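 M5076 reticulum cell sarcoma: 10⁶ cells implanted im into the left leg of female BDF₁ mice (groups of five) on day 0. Drug in 10–20% DMSO in arachis oil was given ip daily on days 1–17. Weight change is the mean weight gain from day 0 to day 24.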

[2] = system: Mus musculus; experiment: (§2) Mean of weight gain from day 0 to day 24 at a dose of 3.125 mg/kg/day of compound; type: functional; set-up: unit not given here; in short: as §1
[3] = system: Mus musculus; experiment: Mean of weight gain from day 0 to day 24 at a dose of 12.5 mg/kg/day of compound; type: functional; set-up: unit not given here; in short: as §1
[4] = system: Mus musculus; experiment: Mean of weight gain from day 0 to day 24 at a dose of 25 mg/kg/day of compound; type: functional; set-up: unit not given here; in short: as §1
[5] = system: Mus musculus; experiment: Ratio of tumor volume of test(T) animals compared to control(C) animals x 100 T/C(%)] at a dose of 3.125 mg/kg/day; type: functional
In short: (§3)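 M5076 reticulum cell sarcoma: 10⁶ cells implanted im into the left leg of female BDF₁ mice (groups of five) on day 0. Treatment was ip, daily on days 1–17, in 10–20% DMSO in arachis oil. T/C% is treated tumor volume over control tumor volume × 100.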

[6] = system: Mus musculus; experiment: Tumor volume in 16 days after tumor implantation at a dose of 3.125 mg/kg/day of compound; type: functional
In short: (§4)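 10⁶ M5076 reticulum cell sarcoma cells were injected im into the left leg of female BDF₁ mice, five per group, on day 0. Compound in 10–20% DMSO/arachis oil was dosed ip daily on days 1–17. Tumor volumes (mm³) were recorded on days 12, 16, 20 and 24 after implantation, with NM marking a tumor that could not be measured.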

[7] = system: Mus musculus; experiment: Tumor volume in 24 days after tumor implantation at a dose of 3.125 mg/kg/day; type: functional; in short: as §4
[8] = system: Mus musculus; experiment: Tumor volume in 24 days after tumor implantation at a dose of 12.5 mg/kg/day; type: functional; in short: as §4
[9] = system: Mus musculus; experiment: Tumor volume in 20 days after tumor implantation at a dose of 3.125 mg/kg/day; type: functional; in short: as §4
[10] = system: Mus musculus; experiment: Ratio of tumor volume of test(T) animals compared to control(C) animals x 100 T/C(%)] at a dose of 25 mg/kg/day; type: functional; in short: as §3
[11] = system: Mus musculus; experiment: Ratio of tumor volume of test(T) animals compared to control(C) animals x 100 T/C(%)] at a dose of 6.25 mg/kg/day; type: functional; in short: as §3
[12] = system: Mus musculus; experiment: Ratio of tumor volume of test(T) animals compared to control(C) animals x 100 T/C(%)] at a dose of 12.50 mg/kg/day; type: functional; in short: as §3
[13] = system: Mus musculus; experiment: Tumor volume in 24 days after tumor implantation at a dose of 6.25 mg/kg/day; type: functional; in short: as §4
[14] = molecular target: T1, Dihydrofolate reductase (Rattus norvegicus, UniProt Q920D2); experiment: In vitro inhibitory concentration against rat liver dihydrofolate reductase(DHFR); conditions: read-out: I50
T1 sequence (Q920D2 whole entry): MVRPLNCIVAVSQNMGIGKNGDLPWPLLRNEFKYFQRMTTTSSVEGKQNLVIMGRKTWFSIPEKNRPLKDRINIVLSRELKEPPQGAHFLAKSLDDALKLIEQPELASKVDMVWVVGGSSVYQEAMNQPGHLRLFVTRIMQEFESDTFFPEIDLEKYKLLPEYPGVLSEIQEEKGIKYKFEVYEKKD
In short: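 Partially purified rat liver DHFR, prepared by the Bertino and Fischer method, assayed spectrophotometrically at 340 nm. I50 is the final inhibitor concentration that cuts the reaction rate to 50% of the uninhibited rate. […] Inhibitors were dissolved in 0.1 M HCl or 95% ethanol.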

[15] = system: Mus musculus; experiment: Ratio of tumor volume of test(T) animals compared to control(C) animals x 100 T/C(%)] at a dose of 3.125 mg/kg/day of compound; maximal activity for this system.; type: organism-based; conditions: in vivo; in short: as §3
[16] = system: Mus musculus; experiment: Tumor volume in 16 days after tumor implantation at a dose of 3.125 mg/kg/day of compound; NM=tumor not measureable; type: functional, organism-based; in short: as §4
[17] = system: Mus musculus; experiment: Number of survivors versus treated on day 24 at a dose of 6.25 mg/kg/day of compound; none of them survived(0/5); type: functional
[18] = system: Mus musculus; experiment: Tumor volume in 20 days after tumor implantation at a dose of 3.125 mg/kg/day of compound; NM=tumor not measureable; type: functional, organism-based; in short: as §4
[19] = system: Mus musculus; experiment: Tumor volume in 24 days after tumor implantation at a dose of 3.125 mg/kg/day of compound; NM=tumor not measureable; type: functional, organism-based; in short: as §4
[20] = system: Mus musculus; experiment: Number of survivors versus treated on day 24 at a dose of 12.5 mg/kg/day of compound; none of them survived(0/5); type: functional
[21] = system: Mus musculus; experiment: Number of survivors treated on day 24 at a dose of 25 mg/kg/day of compound expressed as ratio of (test/control); none of them survived(0/5); type: functional
[22] = system: Mus musculus; experiment: Tumor volume in 12 days after tumor implantation at a dose of 3.125 mg/kg/day of compound; NM=tumor not measureable.; type: functional, organism-based; in short: as §4
[23] = system: Mus musculus; experiment: Mean of weight gain from day 0 to day 24 at a dose of 3.125 mg/kg/day of compound (maximum activity noticed); type: functional; in short: as §1
[24] = system: Mus musculus; experiment: Number of survivors versus treated on day 24 at a dose of 6.25 mg/kg/day of compound; Tumor not measurable; type: functional, organism-based
[25] = system: Mus musculus; experiment: Number of survivors versus treated on day 24 at a dose of 12.5 mg/kg/day of compound; Tumor not measurable; type: functional, organism-based
[26] = system: Mus musculus; experiment: Tumor volume in 20 days after tumor implantation at a dose of 6.25 mg/kg/day of compound; type: functional; in short: as §4
[27] = system: Mus musculus; experiment: Tumor volume in 16 days after tumor implantation at a dose of 50 mg/kg/day of compound; NM=Tumor not measurable; type: functional, organism-based; in short: as §4
[28] = system: Mus musculus; experiment: Tumor volume in 24 days after tumor implantation at a dose of 25 mg/kg/day of compound; type: functional; in short: as §4
[29] = system: Mus musculus; experiment: as §2; type: functional; in short: as §1

SMILES: CCc1nc(N)nc(N)c1-c1ccc(NCc2ccc(C(F)(F)F)cc2)c([N+](=O)[O-])c1
Weight change [1]: 2.3
Weight change [2]: 3.4
Weight change [3]: 2
Weight change [4]: 6.2
Antitumor activity [5]: 40%
Tumor volume [6]: 291 mm**3
Tumor volume [7]: 948 mm**3
Tumor volume [8]: 265 mm**3
Tumor volume [9]: 627 mm**3
Antitumor activity [10]: <8%
Antitumor activity [11]: 20%
Antitumor activity [12]: 12%
Tumor volume [13]: 454 mm**3

IC50 [14]: 8.5 µM
SMILES: CCc1nc(N)nc(N)c1-c1ccc(N(C)C2CCCCC2)c(N)c1

IC50 [14]: 3.9 µM
SMILES: CCc1nc(N)nc(N)c1-c1ccc(N2CCN(C)CC2)c([N+](=O)[O-])c1

IC50 [14]: 3.1 µM
SMILES: CCc1nc(N)nc(N)c1-c1ccc(N2CCNCC2)c([N+](=O)[O-])c1

SMILES: Cc1nc(N)nc(N)c1-c1ccc(Cl)c(Cl)c1 [METOPRINE]
T/C [15]: < 8%
Tumor volume [16]: Not measurable
Survivors [17]: 0
Tumor volume [18]: Not measurable
Tumor volume [19]: Not measurable
Survivors [20]: 0
Survivors [21]: 0
Tumor volume [22]: Not measurable
Weight change [23]: 4.9

SMILES: CCc1nc(N)nc(N)c1-c1ccc(N(CC)Cc2ccccc2)c([N+](=O)[O-])c1
Survivors [24]: Not measurable
Weight change [1]: 1.6
Weight change [2]: 2.3
Weight change [3]: 1.1
Weight change [4]: 0.8
Antitumor activity [5]: 50%
Tumor volume [7]: 1375 mm**3
Tumor volume [8]: 316 mm**3
Tumor volume [9]: 698 mm**3
Survivors [25]: Not measurable
Antitumor activity [10]: <8%
Antitumor activity [11]: 31%
Antitumor activity [12]: 12%
Tumor volume [13]: 854 mm**3
Tumor volume [26]: 492 mm**3

IC50 [14]: 0.02 µM
SMILES: CCc1nc(N)nc(N)c1-c1ccc(NCc2ccc(OC)cc2)c([N+](=O)[O-])c1
Weight change [1]: 3.6
Weight change [2]: 4.1
Weight change [3]: 2.3
Weight change [4]: 0.2
Antitumor activity [5]: 50%
Tumor volume [6]: 306 mm**3
Tumor volume [7]: 1482 mm**3
Tumor volume [8]: 636 mm**3
Tumor volume [9]: 831 mm**3
Antitumor activity [10]: <8%
Antitumor activity [11]: 30%
Antitumor activity [12]: 21%
Tumor volume [13]: 875 mm**3
Tumor volume [26]: 416 mm**3

IC50 [14]: 0.44 µM
SMILES: CCc1nc(N)nc(N)c1-c1ccc([N+](=O)[O-])c(N(C)Cc2ccccc2)c1

SMILES: CCc1nc(N)nc(N)c1-c1ccc(NCc2ccc(OC)c(OC)c2)c([N+](=O)[O-])c1
Weight change [1]: 0.9
Weight change [2]: 1
Antitumor activity [5]: 10%
Tumor volume [7]: 371 mm**3
Antitumor activity [11]: 9%
Tumor volume [13]: 324 mm**3

IC50 [14]: 6.2 µM
SMILES: CCc1nc(N)nc(N)c1-c1ccc(N(C)C)cc1

IC50 [14]: 0.08 µM
SMILES: CCc1nc(N)nc(N)c1-c1ccc(Cl)c([N+](=O)[O-])c1

IC50 [14]: > 25 µM
SMILES: CCc1nc(N)nc(N)c1-c1ccc(N2CCN(C)CC2)c(N)c1

IC50 [14]: > 25 µM
SMILES: CCc1nc(N)nc(N)c1-c1ccc(N2CCCC2)c(N)c1

SMILES: CCc1nc(N)nc(N)c1-c1ccc(NCc2ccccc2)c([N+](=O)[O-])c1
Weight change [1]: 2.1
Weight change [2]: 2.2
Weight change [3]: 1.6
Weight change [4]: 1.7
Antitumor activity [5]: 53%
Tumor volume [7]: 1454 mm**3
Tumor volume [8]: 586 mm**3
Tumor volume [9]: 443 mm**3
Antitumor activity [10]: <8%
Antitumor activity [11]: 34%
Antitumor activity [12]: 21%
Tumor volume [13]: 932 mm**3
Tumor volume [26]: 301 mm**3

IC50 [14]: > 25 µM
SMILES: CCc1nc(N)nc(N)c1-c1ccc(N2CCNCC2)c(N)c1

SMILES: CCc1nc(N)nc(N)c1-c1ccc(NC)c([N+](=O)[O-])c1
Weight change [1]: 3.3
Weight change [2]: 4.3
Weight change [3]: 2.1
Weight change [4]: 2.1
Antitumor activity [5]: 61%
Tumor volume [27]: Not measurable
Tumor volume [7]: 1407 mm**3
Tumor volume [8]: 462 mm**3
Tumor volume [9]: 822 mm**3
Tumor volume [28]: 220 mm**3
Antitumor activity [10]: 10%
Antitumor activity [11]: 35%
Antitumor activity [12]: 20%
Tumor volume [13]: 805 mm**3
Tumor volume [26]: 640 mm**3

SMILES: CCc1nc(N)nc(N)c1-c1ccc(NCc2ccc(F)cc2)c([N+](=O)[O-])c1
Weight change [1]: 2.5
Weight change [3]: 2
Weight change [4]: 4.3
Antitumor activity [5]: 68%
Tumor volume [6]: 337 mm**3
Tumor volume [7]: 1555 mm**3
Tumor volume [8]: 386 mm**3
Tumor volume [9]: 539 mm**3
Weight change [29]: 3.8
Antitumor activity [10]: <8%
Antitumor activity [11]: 20%
Antitumor activity [12]: 17%
Tumor volume [13]: 448 mm**3

IC50 [14]: 8 µM
SMILES: CCc1nc(N)nc(N)c1-c1ccc(N2CCOCC2)c([N+](=O)[O-])c1

SMILES: CCc1nc(N)nc(N)c1-c1ccc(NCc2ccc(Cl)cc2)c([N+](=O)[O-])c1
Weight change [1]: 3.3
Weight change [2]: 3.2
Weight change [3]: 2.9
Antitumor activity [5]: 29%
Tumor volume [7]: 873 mm**3
Tumor volume [8]: 380 mm**3
Tumor volume [9]: 552 mm**3
Antitumor activity [11]: 20%
Antitumor activity [12]: 13%
Tumor volume [13]: 597 mm**3

IC50 [14]: 1.7 µM
SMILES: CCc1nc(N)nc(N)c1-c1ccc(N2CCCC2)c([N+](=O)[O-])c1

IC50 [14]: 67 µM
SMILES: CCc1nc(N)nc(N)c1-c1ccc(N(C)C)c(N)c1

IC50 [14]: 9.2 µM
SMILES: CCc1nc(N)nc(N)c1-c1ccc([N+](=O)[O-])c(NCc2ccccc2)c1

IC50 [14]: > 25 µM
SMILES: CCc1nc(N)nc(N)c1-c1ccc(N2CCCCC2)c(N)c1

IC50 [14]: > 25 µM
SMILES: CCc1nc(N)nc(N)c1-c1ccc(N2CCOCC2)c(N)c1

IC50 [14]: 4 µM
SMILES: CCc1nc(N)nc(N)c1-c1ccc(N(CC)Cc2ccccc2)c(N)c1

IC50 [14]: 0.1 µM
SMILES: CCc1nc(N)nc(N)c1-c1ccc(N(C)Cc2ccccc2)c(N)c1
